Experiments:
[1] = system: Brain; assay: Biodistribution in ddY mouse brain assessed as radioactivity at 0.5 uCi, iv after 2 mins; format: ADME, organism-based; conditions: in vivo
Procedure, shortened: (§1)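 Normal mice given no-carrier-added 125I-labelled tracer (HPLC-purified) by intravenous injection, then sampled at 2, 10, 30 and 60 min. Radioactivity expressed as % injected dose per gram of tissue, and per whole organ for stomach. Values are mean (SD) of 3–5 animals per time point.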

[2] = Binding affinity at amyloid peptide plaques; parameters: species or system Homo sapiens
Procedure, shortened: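 Saturation binding to synthetic Aβ(1–40) aggregates (57 nM final), pre-aggregated at 0.5 mg/mL in pH 7.4 10 mM sodium phosphate/1 mM EDTA, 37 °C, 42 h with shaking. Radioiodinated ligand 1–125 nM final (made by mixing with cold compound), in 10% ethanol, 3 h at room temperature. Filtered on GF/B, bound 125I gamma-counted. Nonspecific binding defined with 1 µM cold ligand. Kd by Scatchard analysis.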

[3] = system: Brain; assay: Biodistribution in ddY mouse brain assessed as radioactivity at 0.5 uCi, iv after 60 mins; format: ADME, organism-based; conditions: in vivo; procedure, shortened: as §1
[4] = system: Pancreas; assay: Biodistribution in ddY mouse pancreas assessed as radioactivity at 0.5 uCi, iv after 2 mins; format: ADME, organism-based; conditions: in vivo; procedure, shortened: as §1
[5] = system: Spleen; assay: Biodistribution in ddY mouse spleen assessed as radioactivity at 0.5 uCi, iv after 2 mins; format: ADME, organism-based; conditions: in vivo; procedure, shortened: as §1
[6] = system: Blood; assay: Biodistribution in ddY mouse blood assessed as radioactivity at 0.5 uCi, iv after 2 mins; format: ADME, organism-based; conditions: in vivo; procedure, shortened: as §1
[7] = system: Spleen; assay: Biodistribution in ddY mouse spleen assessed as radioactivity at 0.5 uCi, iv after 30 mins; format: ADME, organism-based; conditions: in vivo, 0.5 h; procedure, shortened: as §1
[8] = system: Kidney; assay: Biodistribution in ddY mouse kidney assessed as radioactivity at 0.5 uCi, iv after 2 mins; format: ADME, organism-based; conditions: in vivo; procedure, shortened: as §1
[9] = system: Pancreas; assay: Biodistribution in ddY mouse pancreas assessed as radioactivity at 0.5 uCi, iv after 10 mins; format: ADME, organism-based; conditions: in vivo; procedure, shortened: as §1
[10] = system: Pancreas; assay: Biodistribution in iv dosed ddY mouse pancreas assessed as radioactivity after 30 mins; format: ADME, organism-based; conditions: in vivo, 0.5 h; procedure, shortened: as §1
[11] = Partition coefficient, log P at pH 7.4; format: physicochemical; conditions: octanol/water
Procedure, shortened: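 HPLC-purified radioiodinated tracer partitioned between 3 mL 1-octanol and 3 mL 0.1 M phosphate buffer pH 7.4. Vortexed 3 min at room temperature, then centrifuged 5 min. 0.5 mL samples from each layer well-counted. Ratio taken of octanol to buffer cpm/0.5 mL. Octanol layer re-partitioned until values were consistent. Done in triplicate and repeated three times.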

[12] = system: Intestine; assay: Biodistribution in ddY mouse intestine assessed as radioactivity at 0.5 uCi, iv after 2 mins; format: ADME, organism-based; conditions: in vivo; procedure, shortened: as §1
[13] = system: Liver; assay: Biodistribution in ddY mouse liver assessed as radioactivity at 0.5 uCi, iv after 10 mins; format: ADME, organism-based; conditions: in vivo; procedure, shortened: as §1
[14] = system: Brain; assay: Biodistribution in ddY mouse brain assessed as radioactivity at 0.5 uCi, iv after 30 mins; format: ADME, organism-based; conditions: in vivo, 0.5 h; procedure, shortened: as §1
[15] = system: Brain; assay: Biodistribution in ddY mouse brain assessed as radioactivity at 0.5 uCi, iv after 10 mins; format: ADME, organism-based; conditions: in vivo; procedure, shortened: as §1
[16] = system: Heart; assay: Biodistribution in ddY mouse heart assessed as radioactivity at 0.5 uCi, iv after 2 mins; format: ADME, organism-based; conditions: in vivo; procedure, shortened: as §1
[17] = system: Blood; assay: Biodistribution in ddY mouse blood assessed as radioactivity at 0.5 uCi, iv after30 mins; format: ADME, organism-based; conditions: in vivo, 0.5 h; procedure, shortened: as §1
[18] = system: Liver; assay: Biodistribution in ddY mouse liver assessed as radioactivity at 0.5 uCi, iv after 2 mins; format: ADME, organism-based; conditions: in vivo; procedure, shortened: as §1
[19] = system: Heart; assay: Biodistribution in ddY mouse heart assessed as radioactivity at 0.5 uCi, iv after 30 mins; format: ADME, organism-based; conditions: in vivo, 0.5 h; procedure, shortened: as §1
[20] = system: Kidney; assay: Biodistribution in ddY mouse kidney assessed as radioactivity at 0.5 uCi, iv after 10 mins; format: ADME, organism-based; conditions: in vivo; procedure, shortened: as §1
[21] = system: Intestine; assay: Biodistribution in ddY mouse intestine assessed as radioactivity at 0.5 uCi, iv after 30 mins; format: ADME, organism-based; conditions: in vivo, 0.5 h; procedure, shortened: as §1
[22] = system: Stomach; assay: Biodistribution in ddY mouse stomach assessed as radioactivity at 0.5 uCi, iv after 2 mins; format: ADME, organism-based; conditions: in vivo; procedure, shortened: as §1
[23] = system: Intestine; assay: Biodistribution in ddY mouse intestine assessed as radioactivity at 0.5 uCi, iv after10 mins; format: ADME, organism-based; conditions: in vivo, 10 min; procedure, shortened: as §1
[24] = system: Blood; assay: Biodistribution in ddY mouse blood assessed as radioactivity at 0.5 uCi, iv after 10 mins; format: ADME, organism-based; conditions: in vivo; procedure, shortened: as §1
[25] = system: Stomach; assay: Biodistribution in ddY mouse stomach assessed as radioactivity at 0.5 uCi, iv after10 mins; format: ADME, organism-based; conditions: in vivo, 10 min; procedure, shortened: as §1
[26] = system: Liver; assay: Biodistribution in ddY mouse liver assessed as radioactivity at 0.5 uCi, iv after 30 mins; format: ADME, organism-based; conditions: in vivo, 0.5 h; procedure, shortened: as §1
[27] = system: Heart; assay: Biodistribution in ddY mouse heart assessed as radioactivity at 0.5 uCi, iv after 10 mins; format: ADME, organism-based; conditions: in vivo; procedure, shortened: as §1
[28] = system: Stomach; assay: Biodistribution in ddY mouse stomach assessed as radioactivity at 0.5 uCi, iv after 30 mins; format: ADME, organism-based; conditions: in vivo, 0.5 h; procedure, shortened: as §1
[29] = system: Kidney; assay: Biodistribution in ddY mouse kidney assessed as radioactivity at 0.5 uCi, iv after 30 mins; format: ADME, organism-based; conditions: in vivo, 0.5 h; procedure, shortened: as §1
[30] = system: Spleen; assay: Biodistribution in ddY mouse spleen assessed as radioactivity at 0.5 uCi, iv after 10 mins; format: ADME, organism-based; conditions: in vivo; procedure, shortened: as §1
[31] = system: Heart; assay: Biodistribution in ddY mouse heart assessed as radioactivity at 0.5 uCi, iv after 60 mins; format: ADME, organism-based; conditions: in vivo, 1 h; procedure, shortened: as §1
[32] = system: Liver; assay: Biodistribution in ddY mouse liver assessed as radioactivity at 0.5 uCi, iv after 60 mins; format: ADME, organism-based; conditions: in vivo, 1 h; procedure, shortened: as §1
[33] = system: Kidney; assay: Biodistribution in ddY mouse kidney assessed as radioactivity at 0.5 uCi, iv after 60 mins; format: ADME, organism-based; conditions: in vivo, 1 h; procedure, shortened: as §1
[34] = system: Pancreas; assay: Biodistribution in ddY mouse pancreas assessed as radioactivity at 0.5 uCi, iv after 60 mins; format: ADME, organism-based; conditions: in vivo, 1 h; procedure, shortened: as §1
[35] = system: Stomach; assay: Biodistribution in ddY mouse stomach assessed as radioactivity at 0.5 uCi, iv after 60 mins; format: ADME, organism-based; conditions: in vivo, 1 h; procedure, shortened: as §1
[36] = system: Intestine; assay: Biodistribution in ddY mouse intestine assessed as radioactivity at 0.5 uCi, iv after 60 mins; format: ADME, organism-based; conditions: in vivo, 1 h; procedure, shortened: as §1
[37] = system: Spleen; assay: Biodistribution in ddY mouse spleen assessed as radioactivity at 0.5 uCi, iv after 60 mins; format: ADME, organism-based; conditions: in vivo, 1 h; procedure, shortened: as §1
[38] = system: Blood; assay: Biodistribution in ddY mouse blood assessed as radioactivity at 0.5 uCi, iv after 60 mins; format: ADME, organism-based; conditions: in vivo, 1 h; procedure, shortened: as §1

CN(C)c1ccc(-c2cn3cc([125I])ccc3n2)cc1
Drug uptake [1]: 2.88% | Ki [2]: […] | Drug uptake ([3]; 30 min, in the assay text read “after 30 mins” for “after 60 mins”): 0.26 % ID/g

CN(C)c1ccc(/C=C/c2cc(=O)c3cc([125I])ccc3o2)cc1
Drug uptake [4]: 3.02 % ID/g | Drug uptake [5]: 2.43 % ID/g | Drug uptake [6]: 2.62 % ID/g | Drug uptake [1]: 1.14 % ID/g | Drug uptake [7]: 1.38 % ID/g | Drug uptake [8]: 6.7 % ID/g | Drug uptake [9]: 2.73 % ID/g | Drug uptake [10]: 1.34 % ID/g | logD [11]: 2.65 | Drug uptake [12]: 1.45 % ID/g | Drug uptake [13]: 10.15 % ID/g | Drug uptake [14]: 1.37 % ID/g | Drug uptake [15]: 1.76 % ID/g | Drug uptake [16]: 6.25 % ID/g | Drug uptake [17]: 1.13 % ID/g | Drug uptake [18]: 11.17 % ID/g | Drug uptake [19]: 1.27 % ID/g | Drug uptake [20]: 4.51 % ID/g | Drug uptake [21]: 12.68 % ID/g | Drug uptake [22]: 0.7 %ID | Drug uptake [23]: 4.95 % ID/g | Drug uptake [24]: 1.44 % ID/g | Drug uptake [25]: 1.14 %ID | Drug uptake [26]: 7.72 % ID/g | Drug uptake [27]: 1.75 % ID/g | Kd [2]: 8.7 nM | Drug uptake [28]: 1.23 %ID | Drug uptake [29]: 3.69 % ID/g | Drug uptake [30]: 2.01 % ID/g

Nc1ccc(/C=C/c2cc(=O)c3cc([125I])ccc3o2)cc1
Drug uptake [31]: 1.64 % ID/g | Drug uptake [4]: 6.58 % ID/g | Drug uptake [5]: 4.23 % ID/g | Drug uptake [6]: 2.34 % ID/g | Drug uptake [1]: 4.88 % ID/g | Drug uptake [7]: 2.92 % ID/g | Drug uptake [32]: 8.16 % ID/g | Drug uptake [8]: 11.94 % ID/g | Drug uptake [9]: 5.18 % ID/g | Drug uptake [10]: 3.07 % ID/g | logD [11]: 1.65 | Drug uptake [12]: 2.84 % ID/g | Drug uptake [33]: 3.76 % ID/g | Drug uptake [13]: 14.49 % ID/g | Drug uptake [14]: 2.78 % ID/g | Drug uptake [15]: 4.4 % ID/g | Drug uptake [16]: 8.4 % ID/g | Drug uptake [17]: 2.56 % ID/g | Drug uptake [34]: 1.11 % ID/g | Drug uptake [18]: 13.23 % ID/g | Drug uptake [19]: 2.43 % ID/g | Drug uptake [20]: 6.99 % ID/g | Drug uptake [21]: 11.71 % ID/g | Drug uptake [22]: 1.24 %ID | Drug uptake [23]: 5.51 % ID/g | Drug uptake [24]: 2.44 % ID/g | Drug uptake [25]: 1.81 %ID | Drug uptake [26]: 10.27 % ID/g | Drug uptake [35]: 3.29 %ID | Drug uptake [27]: 3.78 % ID/g | Kd [2]: 32 nM | Drug uptake [36]: 16.08 % ID/g | Drug uptake ([3]; 1 h): 1.62 % ID/g | Drug uptake [37]: 2.16 % ID/g | Drug uptake [38]: 2.27 % ID/g | Drug uptake [28]: 2.17 %ID | Drug uptake [29]: 4.91 % ID/g | Drug uptake [30]: 3.64 % ID/g

CNc1ccc(/C=C/c2cc(=O)c3cc([125I])ccc3o2)cc1
Drug uptake [31]: 1.47 % ID/g | Drug uptake [4]: 4.92 % ID/g | Drug uptake [5]: 3.88 % ID/g | Drug uptake [6]: 3.21 % ID/g | Drug uptake [1]: 2.84 % ID/g | Drug uptake [7]: 2.66 % ID/g | Drug uptake [32]: 7.82 % ID/g | Drug uptake [8]: 10.41 % ID/g | Drug uptake [9]: 3.56 % ID/g | Drug uptake [10]: 2.25 % ID/g | logD [11]: 2.15 | Drug uptake [12]: 2.59 % ID/g | Drug uptake [33]: 3.52 % ID/g | Drug uptake [13]: 14.41 % ID/g | Drug uptake [14]: 1.86 % ID/g | Drug uptake [15]: 2.96 % ID/g | Drug uptake [16]: 6.92 % ID/g | Drug uptake [17]: 2.19 % ID/g | Drug uptake [34]: 1.32 % ID/g | Drug uptake [18]: 14.55 % ID/g | Drug uptake [19]: 2.09 % ID/g | Drug uptake [20]: 7.05 % ID/g | Drug uptake [21]: 16.72 % ID/g | Drug uptake [22]: 1 %ID | Drug uptake [23]: 8.55 % ID/g | Drug uptake [24]: 2.44 % ID/g | Drug uptake [25]: 1.89 %ID | Drug uptake [26]: 11.13 % ID/g | Drug uptake [35]: 1.9 %ID | Drug uptake [27]: 3.31 % ID/g | Kd [2]: 17.5 nM | Drug uptake [36]: 19.16 % ID/g | Drug uptake ([3]; 1 h): 0.99 % ID/g | Drug uptake [37]: 1.51 % ID/g | Drug uptake [38]: 1.79 % ID/g | Drug uptake [28]: 2.01 %ID | Drug uptake [29]: 5.48 % ID/g | Drug uptake [30]: 4.42 % ID/g

— ChEMBL document CHEMBL1144491, “Synthesis and characterization of styrylchromone derivatives as beta-amyloid imaging agents” (Bioorg Med Chem, 2007)
